Test results from ChEMBL document CHEMBL3102711 (Eur J Med Chem, 2014).
Calls of active or inactive are those of the source. No cut-off for these calls is given here.

Assays:
[1] = Antiproliferative activity against human MUTU-I cells after 24 hrs by Alamar blue assay; format: functional, cell-based
[2] = (§1) Antiproliferative activity against human DG75 cells after 72 hrs by Alamar blue assay; format: functional, cell-based; conditions: DG-75, 72 h
[3] = Antiproliferative activity against human DG75 cells at 10 uM after 72 hrs by Alamar blue assay; format: functional, DG-75
[4] = (§2) Antiproliferative activity against human MUTU-I cells at 10 uM after 24 hrs by Alamar blue assay; format: functional
How it was run: (§3)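 Cells were treated with a single 10 µM dose for 24 h. PBMCs came from healthy-donor blood by Ficoll density separation and were kept in IMDM with 10% FBS. Viability was read by Alamar Blue fluorescence (590 nm, ex 544 nm) against untreated cells. Three independent experiments were run, with a Student's t-test against vehicle.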

[5] = (§4) Induction of apoptosis in human MUTU-I cells assessed as accumulation at pre-G1 phase at 10 uM after 24 hrs using propidium iodide staining by FACS analysis; format: functional
How it was run: (§5)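 Cells (7.5×10^5 per 5 mL) were treated, then washed in cold PBS and fixed overnight at 4 °C in 70% ethanol. They were stained with RNase A and propidium iodide for 30 min at 37 °C in the dark. Flow cytometry counted 10,000 gated cells, and the pre-G1 fraction was scored.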

HL-60 [6] = assay: Induction of apoptosis in human HL60 cells expressing p-glycoprotein; format: functional, cell-based
PBMC = assay: Antiproliferative activity against human PBMC at 10 uM after 24 hrs by Alamar blue assay; format: cell-based; how it was run: as §3
HL-60 [7] = assay: Induction of apoptosis in human HL60 cells; format: functional, cell-based
HL-60 [8] = assay: Induction of apoptosis in human HL60 cells expressing BCRP; format: functional, cell-based
MUTU-I [9] = assay: Induction of apoptosis in human MUTU-I cells assessed as activation of caspase 3 and 7 at 10 uM after 8 hrs by Apotox-Glo Triplex assay; format: functional, cell-based
How it was run: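 Cells were seeded at 10,000/well and treated at 10 µM for 8 h. Caspase-Glo reagent (Apotox-Glo Triplex) was added, followed by brief orbital shaking and 30 min at room temperature, then a luminescence read. Vinblastine 100 nM was the positive control, with a Student's t-test against vehicle.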

DG-75 [10] = assay: as §1; format: functional, cell-based
DG-75 [11] = assay: Antiproliferative activity against human DG75 cells at 10 uM after 24 hrs by Alamar blue assay
MUTU-I [12] = assay: as §2; format: functional; how it was run: as §3
MUTU-I [13] = assay: as §4; format: functional; how it was run: as §5

Row | Structure (SMILES) | EC50 [1] [µM] | EC50 [2] [µM] | further results
1 | CNC(C)/C=C/c1c2ccccc2cc2ccccc12 (stereo unspecified) | 62.9 | > 100 | –
2 | CNCC12c3ccccc3C(CC1C#N)c1ccccc12 (stereo unspecified) | > 100 | > 100 | –
3 | CC(=O)/C=C/c1c2ccccc2cc2ccccc12 | 21.8 | 7.6 | –
4 | Clc1ccc(COC(Cn2ccnc2)c2ccc(Cl)cc2Cl)c(Cl)c1 (stereo unspecified) [MICONAZOLE] | – | – | Activity [3]: >90%; Activity [4]: >90%
5 | O=[N+]([O-])/C=C/c1c2ccccc2cc2ccccc12 | 3 | 1.5 | Activity [5]: 31.43%; Activity (HL-60 [6]): Active; Activity (PBMC): Toxic; Activity (HL-60 [7]): Active; Activity (HL-60 [8]): Active; Activity (MUTU-I [9]): Active
6 | O=[N+]([O-])c1ccc(/C=C/c2c3ccccc3cc3ccccc23)cc1 | 8.8 | > 100 | –
7 | CCOC(=O)C1CC2c3ccccc3C1c1ccccc12 (stereo unspecified) | 55.4 | > 100 | –
8 | CCN(CC)C(=O)/C=C/c1c2ccccc2cc2ccccc12 | 21.5 | 9.3 | –
9 | c1ccc2c(c1)C1CC(CN3CCOCC3)C2c2ccccc21 (stereo unspecified) | 23.5 | 8.8 | –
10 | CCOC(=O)C1=CC2c3ccccc3C1c1ccccc12 | > 100 | – | Activity (DG-75 [10]): inactive
11 | O=C(O)C(Cc1ccc(O)cc1)NC(=O)C1CC2c3ccccc3C1c1ccccc12 (stereo unspecified) | > 100 | – | –
12 | Clc1ccc(N2CCN(CC3CC4c5ccccc5C3c3ccccc34)CC2)cc1 (stereo unspecified) | > 100 | > 100 | –
13 | CN(C(=O)C1CC2c3ccccc3C1(C=O)c1ccccc12)C1CCCCC1 (stereo unspecified) | 40.6 | > 100 | Activity (HL-60 [6]): Active; Activity (HL-60 [7]): Active; Activity (HL-60 [8]): Active
14 | CCNCC1CC2c3ccccc3C1c1ccccc12 (stereo unspecified) | > 100 | > 100 | –
15 | N#C/C=C/c1c2ccccc2cc2ccccc12 | 21.2 | > 100 | –
16 | COC(=O)C(CC(C)C)NC(=O)C1CC2c3ccccc3C1c1ccccc12 (stereo unspecified) | > 100 | – | –
17 | COC(=O)C(Cc1ccc(O)cc1)NC(=O)C1CC2c3ccccc3C1c1ccccc12 (stereo unspecified) | 63 | 54.6 | –
18 | CN(CC1CC2c3ccccc3C1c1ccccc12)C1CCCCC1 (stereo unspecified) | 23 | 35.5 | Activity (HL-60 [6]): inactive; Activity (HL-60 [7]): inactive; Activity (HL-60 [8]): inactive
19 | CN1CCN(C(=O)C2CC3c4ccccc4C2c2ccccc23)CC1 (stereo unspecified) | > 100 | – | –
20 | CCN(CC)CC1C2c3ccccc3C(c3ccccc32)C1CN(CC)CC (stereo unspecified) | 65 | 51.8 | –
21 | N#CC1CC2c3ccccc3C1(CO)c1ccccc12 (stereo unspecified) | > 100 | > 100 | –
22 | O=C(O)C1CC2c3ccccc3C1c1ccccc12 (stereo unspecified) | > 100 | – | –
23 | CNC(=O)CCC12c3ccccc3C(CC1C#N)c1ccccc12 (stereo unspecified) | > 100 | > 100 | –
24 | CNC(=O)/C=C/c1c2ccccc2cc2ccccc12 | 62.5 | > 100 | –
25 | CC(C)CC(NC(=O)C1CC2c3ccccc3C1c1ccccc12)C(=O)O (stereo unspecified) | > 100 | – | –
26 | CCOC(=O)/C=C/c1c2ccccc2cc2ccccc12 | 27.1 | > 100 | –
27 | CN(C)C(=O)C1C2c3ccccc3C(c3ccccc32)C1C(=O)N(C)C (stereo unspecified) | > 100 | – | –

Row | Structure (SMILES) | EC50 [1] [µM] | EC50 [2] [µM] | further results
28 | c1ccc2c(c1)C1CC(CN3CCCCC3)C2c2ccccc21 (stereo unspecified) | 65.6 | 69.9 | –
29 | CCOC(=O)/C=C/C12c3ccccc3C(CC1C#N)c1ccccc12 (stereo unspecified) | 45.6 | > 100 | –
30 | N#C/C=C/C12c3ccccc3C(CC1C#N)c1ccccc12 (stereo unspecified) | > 100 | > 100 | –
31 | COC(=O)C1=C(C(=O)OC)C2c3ccccc3C1c1ccccc12 | > 100 | – | Activity (DG-75 [10]): inactive
32 | c1ccc(NCC2CC3c4ccccc4C2c2ccccc23)cc1 (stereo unspecified) | > 100 | > 100 | –
33 | C1=C(CN2CCCCC2)C2c3ccccc3C1c1ccccc12 | 31.5 | 10.2 | –
34 | CCOC(=O)C1C2c3ccccc3C(c3ccccc32)C1C(=O)OCC (stereo unspecified) | 89.4 | > 100 | –
35 | O=C(O)C1C2c3ccccc3C(c3ccccc32)C1C(=O)O (stereo unspecified) | > 100 | – | –
36 | CCOC(=O)N1CCN(C(=O)/C=C/c2c3ccccc3cc3ccccc23)CC1 | 5.4 | 11.6 | Activity [5]: 54.7%; Activity (HL-60 [6]): Active; Activity (DG-75 [11]): Active; Activity (PBMC): Non-toxic; Activity (HL-60 [7]): Active; Activity (HL-60 [8]): Active; Activity (MUTU-I [12]): Active; Activity (MUTU-I [9]): Active
37 | CCN(CC)C(=O)C1C2c3ccccc3C(c3ccccc32)C1C(=O)N(CC)CC (stereo unspecified) | > 100 | – | –
38 | N#CC1CC2c3ccccc3C1(/C=N/O)c1ccccc12 (stereo unspecified) | 20.4 | > 100 | –
39 | CCN(CC)C(=O)O/N=C/C12c3ccccc3C(CC1C#N)c1ccccc12 (stereo unspecified) | 28.4 | 3.1 | Activity (MUTU-I [13]): inactive; Activity (HL-60 [6]): inactive; Activity (PBMC): Non-toxic; Activity (HL-60 [7]): inactive; Activity (HL-60 [8]): inactive; Activity (MUTU-I [9]): inactive
40 | N#CC1CC2c3ccccc3C1(/C=N/OC(=O)c1ccccc1)c1ccccc12 (stereo unspecified) | 80.5 | 95.3 | –
41 | O=C(/C=C/c1c2ccccc2cc2ccccc12)N1CCCCC1 | 1.9 | > 100 | Activity [5]: 15.44%; Activity (MUTU-I [9]): Active
42 | N#CC1CC2c3ccccc3C1(C=O)c1ccccc12 (stereo unspecified) | 31.7 | > 100 | –
43 | CN(CC1=CC2c3ccccc3C1c1ccccc12)C1CCCCC1 | 73.3 | > 100 | –
44 | CN(C)C(=O)/C=C/c1c2ccccc2cc2ccccc12 | 24.9 | > 100 | –
45 | N#CC1CC2c3ccccc3C1(COC(=O)c1ccccc1)c1ccccc12 (stereo unspecified) | 24.5 | > 100 | –
46 | CCOC(=O)CCC12c3ccccc3C(CC1C#N)c1ccccc12 (stereo unspecified) | 29.3 | > 100 | –
47 | Cc1ccc(N2CCN(C(=O)/C=C/c3c4ccccc4cc4ccccc34)CC2)cc1 | 38.5 | > 100 | –
48 | O=C(/C=C/c1c2ccccc2cc2ccccc12)N1CCCC1 | 18.7 | 32.5 | –
49 | CC[C@]1(O)C[C@@H]2CN(CCc3c([nH]c4ccccc34)[C@@](C(=O)OC)(c3cc4c(cc3OC)N(C)[C@H]3[C@@](O)(C(=O)OC)[C@H](OC(C)=O)[C@]5(CC)C=CCN6CC[C@]43[C@@H]65)C2)C1 [VINBLASTINE] | – | – | Activity [5]: 52.89%; Activity (DG-75 [11]): Active; Activity (PBMC): Non-toxic; Activity (MUTU-I [12]): Active
50 | CC(=O)O/N=C/C12c3ccccc3C(CC1C#N)c1ccccc12 (stereo unspecified) | 34.6 | > 100 | –
51 | CC(=O)OCC12c3ccccc3C(CC1C#N)c1ccccc12 (stereo unspecified) | 12.8 | > 100 | –
52 | CNC(=O)/C=C/C12c3ccccc3C(CC1C#N)c1ccccc12 (stereo unspecified) | > 100 | > 100 | –
53 | CN(C)CC1CC2c3ccccc3C1c1ccccc12 (stereo unspecified) | > 100 | > 100 | –
54 | CN1CCN(C(=O)/C=C/c2c3ccccc3cc3ccccc23)CC1 | 7.6 | 62.1 | Activity (MUTU-I [13]): inactive; Activity (HL-60 [6]): inactive; Activity (PBMC): Non-toxic; Activity (HL-60 [7]): inactive; Activity (HL-60 [8]): inactive; Activity (MUTU-I [9]): inactive
